Screening results as filed in PubChem BioAssay.
An excerpt weighted towards active compounds, which were near 4.7% of everything screened.
NR3A LBD binder = NR3A (human) ligand-binding domain modulation. Tm shift relative to glycine control, % at 25 µM. AID 1259313. NR3A LBD differential scanning fluorimetry, Tm shift; 0% = protein alone, 100% = glycine-bound protein. 340,000 tested, 2.5% active;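 active = melting temperature shift of at least 10% of the positive control shift, at one fixed dose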
ADAM17 inh = inhibits human ADAM17; P78536; recombinant ADAM17, EDANS/DABCYL FRET peptide cleavage; inhibition, % at 6.95 µM; 370,000 tested, 0.83% active; AID 720648;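 active = inhibition above the mean of compounds lying between control limits plus 3 SD, set per campaign, cut at about 8.5% in these data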;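 also: 0% = DMSO-only wells as the low control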
SKN-1 inh = blocks SKN-1 activity in C. elegans; AID 624304; C. elegans VP596 Pgst-4::GFP/RFP ratio, acrylamide-induced, 24 h; 360,000 tested, 0.49% active; inhibition, % at 21.8 µM;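 active = interference check ratio from 0.5 to 1.5 plus GFP to RFP signal ratio inhibition reaching or exceeding a fixed threshold, cut at about 30% in these data, passing the limit was not always enough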
MT1-MMP act inh = MT1-MMP (human) activation inhibition; GFP/RFP ratio change, % at 20 µM; 360,000 tested, 0.061% active; P50281; HT1080 RFP-PRO-GFP cells, GFP/RFP ratio fluorescence, overnight; percent of plate control window, DMSO zero;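 active = GFP/RFP ratio change of at least 30% with cell ATP level not reduced by more than half and red fluorescence within 50% of control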
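Test system: HT1080 cells expressing an RFP-PRO-GFP fluorescent reporter construct / Compound dosing: single-point 20 µM compound, 1% DMSO / Schedule: cells overnight before dosing, compound overnight, 37 °C, 5% CO2 / Evaluation: GFP/RFP fluorescence ratio / Control set: DMSO and RFP-L50D-GFP cell wells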
MPTP inh = inhibitors of mitochondrial permeability transition pore; isolated mouse mitochondria, Ca2+ swelling absorbance, 30 min; inhibition, % at 10 µM; 360,000 tested, 1.4% active; AID 602449;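 active = inhibition of 50% or more, scaled per plate between neutral and stimulator controls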;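 also: 0% = DMSO wells given calcium and 100% = 1 mM EGTA wells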
ADAM10 inh = ADAM10 inhibition, QFRET primary screen | recombinant ADAM10, EDANS/DABCYL FRET peptide cleavage, 3 h | inhibition, % at 7 µM | 370,000 tested, 0.62% active | AID 720582;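 active = inhibition above a per-campaign cutoff equal to the mean of compounds falling between control-based bounds plus 3 SD, cut at about 20% in these data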;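 also: 0% = DMSO wells while the 100% control is not disclosed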
Target sequence (O14672 214-748 limits assumed): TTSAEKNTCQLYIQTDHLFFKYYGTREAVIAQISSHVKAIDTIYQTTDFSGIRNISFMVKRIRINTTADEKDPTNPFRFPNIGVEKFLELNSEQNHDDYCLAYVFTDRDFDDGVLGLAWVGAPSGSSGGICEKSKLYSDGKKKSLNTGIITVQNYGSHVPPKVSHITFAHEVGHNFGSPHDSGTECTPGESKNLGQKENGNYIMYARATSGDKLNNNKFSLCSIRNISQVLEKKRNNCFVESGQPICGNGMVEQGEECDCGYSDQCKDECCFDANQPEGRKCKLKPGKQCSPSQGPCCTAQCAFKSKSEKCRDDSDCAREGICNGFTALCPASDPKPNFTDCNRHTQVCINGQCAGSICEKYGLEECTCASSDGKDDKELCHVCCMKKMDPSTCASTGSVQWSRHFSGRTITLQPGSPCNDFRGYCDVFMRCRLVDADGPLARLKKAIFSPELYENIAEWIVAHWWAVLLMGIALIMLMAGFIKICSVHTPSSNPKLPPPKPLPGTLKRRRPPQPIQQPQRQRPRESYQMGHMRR
Numbers without * were called inactive; i = inactive; . = no result shown.

SMILES	NR3A LBD binder	ADAM17 inh	SKN-1 inh	MT1-MMP act inh	MPTP inh	ADAM10 inh
COc1ccc(OCC(=O)NNC(=O)c2cccs2)cc1	-3	-3	21	0	-1	-1
CC(C)(C)C(=O)Nc1cc(S(=O)(=O)Nc2ccc(Cl)cc2)ccc1O	-1	3	4	7	0	-3
CC(C)(C)NC(=O)CN(C(=O)C(=O)Nc1ccc2c(c1)OCCO2)C1CCCC1	-1	-3	11	2	-2	0
C=CCCCCCCCCC(=O)NN	1	-6	-2	-4	-1	-7
CC1(C(=O)NS(=O)(=O)c2ccccc2Cl)CCN1C(=O)C1CC1 (centres undefined)	.	-4	1	1	-1	-14
CCNC(=O)Nc1nc2ccccc2s1	-1	1	11	0	-2	-1
COc1ccc(OC)c(Nc2nc(N(C)c3ccccc3)nc(N)c2[N+](=O)[O-])c1	12*	1	3	2	1	6
O=C(Nn1cnnc1)C(c1ccccc1)c1ccccc1	-2	-1	13	5	-3	13
CN(CC(=O)Nc1cccc(F)c1)C(=O)c1cn(-c2ccccc2)nc1-c1cccs1	23*	6	-9	-1	2	15
O=C(Nc1ccccc1-c1ccccc1)c1cccc(C(F)(F)F)c1	18*	-2	-1	4	1	-2
CCNC(=O)c1ccc(CSc2nc3ccccc3s2)cc1	33*	2	7	-1	3	-2
N#Cc1ccc(OCC(=O)NCCCn2ccnc2)cc1	-10	-3	-2	5	-2	1
CCOc1ccccc1NC(=S)N1CCN(c2ccc(OC)cc2)CC1	10*	-1	8	-3	-2	1
O=C(/C=C/c1ccccn1)c1cc(Cl)cc(Cl)c1O	-1	-7	15	-3	1	-33
COc1ccc(C)cc1NC(=O)C(Sc1nnc2ccccn12)c1ccccc1 (centres undefined)	15*	0	4	0	-10	6
CCCN1CCN(CCCNC(=O)c2ccc3c(c2)NC(=O)c2ccccc2S3)CC1	42*	-1	6	-2	-1	8
CCOC(=O)C1=C(CSc2nc(-c3ccccc3)ccc2C#N)OC(N)=C(C#N)C1c1ccccc1 (centres undefined)	4	-160	37*	-68	0	-492
Cc1ccc(NC(=O)c2cc(-c3ccccc3)n[nH]2)cc1	10*	2	-6	1	3	1
Cc1ccsc1C=Nc1ccc(O)cc1	-1	.	28*	9	0	.
COc1ccc(N2C(=O)c3[nH]nc(-c4ccccc4)c3C2c2ccc(F)cc2)cc1 (centres undefined)	.	0	.	.	.	1
Cc1cc(NC(=O)CSc2nc(N)c(NC(=O)c3ccc(F)c(F)c3)c(=O)[nH]2)no1	2	-3	7	0	0	-4
Cc1ccsc1CN1CC(=O)N(c2c(C)cccc2C)C1=S	-1	-1	-5	-4	2	-1
CCCC(=O)N1CCCC(C(=O)c2ccc(OC)c(OC)c2)C1 (centres undefined)	-1	-2	-3	2	0	-2
O=C(Cc1ccccc1)Nc1ccc(NC(=O)c2ccco2)cc1	-12	-5	-19	2	0	4
O=C(NCCc1c[nH]c2ccccc12)c1ccc(Cl)cc1	29*	0	-9	0	0	1
SMILES	NR3A LBD binder	ADAM17 inh	SKN-1 inh	MT1-MMP act inh	MPTP inh	ADAM10 inh
CCCOC(=O)c1ccc(Oc2cn[nH]c2-c2ccc(OC)cc2O)cc1	17*	3	0	-1	-4	16
CC1=Nc2ccccc2/C1=C\c1sc(Nc2ccc(C)cc2)nc1O	21*	5	9	-3	4	8
COc1ccc(Cc2nnc(N/N=C/c3ccc(O)cc3O)[nH]c2=O)cc1OC	-2	2	-12	-4	1	8
N#Cc1ccc(CC(=O)c2ccccc2)[nH]c1=O	2	-86	44*	-29	-1	-336
COc1ccccc1/C=C/C(=O)NCC(=O)N/N=C/c1ccccc1[N+](=O)[O-]	-2	5	7	4	1	-14
CCCCCCCCCCCCCCCC[n+]1ccc(C(N)=O)cc1	16*	1	19	1	-2	11
Oc1[nH]c(=S)sc1C=C1N=c2ccccc2=N1	18*	-12	17	6	9	-22
Cc1cnc2cc(Cl)c(Cl)cc2n1	579*	1	-9	6	0	3
COc1cccc(-c2csc(NC(=O)C3CC3)n2)c1	20*	-2	12	0	1	-6
Nc1ncnc2c1ncn2[C@@H]1O[C@H](CNCc2cccc(C#Cc3ccccc3)c2)[C@@H](O)[C@H]1O	13*	1	24	-6	6	-5
COc1ccc(CN=C2NN=C(c3ccc(Cl)cc3)CS2)cc1	0	-1	15	6	1	-8
COc1ccc(-n2nc(C(=O)NCC(=O)NC3CCCCCC3)c3ccccc3c2=O)cc1OC	0	-3	-10	1	-2	-3
CCn1c(SCC(=O)Nc2nc(-c3ccc(C)cc3)cs2)nnc1-c1ccccc1O	2	15*	8	-1	1	4
O=C(CC1C(=O)NCCN1C/C=C/c1ccccc1)NCCc1cnccn1 (centres undefined)	0	-2	-6	-1	0	-7
Cc1csc(NC(=O)CSc2nnc(-c3ccoc3C)o2)n1	-1	-6	20	7	0	2
CC1(C)OC(=O)C2=C(C[C@@H](CCOCc3ccccc3)O[C@H]2c2ccc(F)cc2)O1	.	-4	5	-1	0	-5
COc1ccc(OCC(=O)N/N=C(\C)c2ccc(OC)cc2)cc1	-2	-4	5	2	1	6
N#CC(=Cc1cccs1)c1nc(-c2ccc(Cl)cc2)cs1	.	-3	62*	-5	1	-1
COc1ccccc1/C=C/C=N/n1c(C2CCCCC2)n[nH]c1=S	13*	2	8	1	4	-21
CC1=Nc2cc(C(=O)NCCCN3CCOCC3)ccc2Sc2c(C)ccc(C)c21	-2	0	-4	5	0	-4
CCOC(=O)c1cccc(N2C(=O)Nc3ccccc3N2O)c1	18*	-2	-6	1	0	-10
COC(=O)C1=C(C)NC(C)=C(C(=O)OC)C1c1ccc(-c2cc(Cl)ccc2Cl)o1	8	4	3	-6	48	-5
CCN(CC(=O)NCc1ccc(F)cc1)C(=O)COc1ccc(C)c(C)c1	-8	1	12	0	2	0
Cc1nn(-c2ccccc2)c2sc(C(=O)N3CCN(Cc4ccccc4)CC3)cc12	.	-1	.	.	.	1
